Measured values as given in ChEMBL document CHEMBL3112487, “Synthesis and antifungal activity of ASP9726, a novel echinocandin with potent Aspergillus hyphal growth inhibition” (2014).
Values after ≈ are worked out from the molar mass of the structure shown. Active and inactive are the calls of the source. The calls are words filed in the database; no cut-off is given here.

Key:
Aspergillus fumigatus [1] = test: Antifungal activity against Aspergillus fumigatus 20024 in human serum assessed as formation of large microcolonies with elongated hypha in all direction at 4 fold MEC after 48 hrs by microscopic analysis; type: functional, organism-based
Aspergillus fumigatus [2] = test: Antifungal activity against Aspergillus fumigatus 20030 in ICR mouse invasive pulmonary aspergillosis model assessed as survival rate at 3 mg/kg, iv qd administered for 10 days measured on day 11 relative to control; type: functional
Aspergillus fumigatus [3] = test: Antifungal activity against Aspergillus fumigatus 20030 in ICR mouse invasive pulmonary aspergillosis model assessed as survival rate at 1.5 mg/kg, iv qd administered for 10 days measured on day 11 relative to control; type: functional
Nakaseomyces glabratus = test: Antifungal activity against echinocandin-resistant Candida glabrata FP2307 in human serum assessed as hyphal growth inhibition after 48 hrs by microscopic analysis; type: functional
Procedure, shortened: (§1)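 Susceptibility testing followed CLSI M27-A3 or M38-A2 standards, using human serum as the growth medium. Fungi were exposed to drug and incubated at 37 °C under 5% CO2 for 48 h.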

Candida parapsilosis = test: Antifungal activity against Candida parapsilosis 20009 in human serum assessed as hyphal growth inhibition after 48 hrs by microscopic analysis; type: functional; details: Lodderomyces parapsilosis, 20009, Serum; procedure, shortened: as §1
Candida albicans = test: Antifungal activity against Candida albicans 20015 in human serum assessed as hyphal growth inhibition after 48 hrs by microscopic analysis; type: functional; details: Candida albicans, 20015, Serum; procedure, shortened: as §1
Aspergillus fumigatus [4] = test: Antifungal activity against Aspergillus fumigatus 20024 in human serum assessed as hyphal growth inhibition after 48 hrs by microscopic analysis; type: functional; details: Aspergillus fumigatus, 20024, Serum; procedure, shortened: as §1
Aspergillus fumigatus [5] = test: Antifungal activity against Aspergillus fumigatus 20024 in human serum assessed as formation of small, rounded and compact microcolonies with severely stunted hypha at 4 fold MEC after 48 hrs by microscopic analysis; type: functional, organism-based

Row | SMILES | Activity (Aspergillus fumigatus [1]) | survival at 3 mg/kg (Aspergillus fumigatus [2]) | survival at 1.5 mg/kg (Aspergillus fumigatus [3]) | MIC (Nakaseomyces glabratus) | MIC (Candida parapsilosis) | MIC (Candida albicans) | MIC (Aspergillus fumigatus [4]) | Activity (Aspergillus fumigatus [5])
1 | CC[C@H](C)C[C@H](C)CCCCCCCCC(=O)N[C@H]1C[C@@H](O)[C@@H](NCCN)NC(=O)[C@@H]2[C@@H](O)CCN2C(=O)[C@H]([C@H](O)CCN)NC(=O)[C@H]([C@H](O)[C@@H](O)c2ccc(O)cc2)NC(=O)[C@@H]2C[C@@H](O)CN2C(=O)[C@H]([C@@H](C)O)NC1=O [CASPOFUNGIN] | inactive | 20% | 10% | > 64 µg/mL | 64 µg/mL (≈ 58.5 µM) | 0.25 µg/mL (≈ 0.229 µM) | 0.5 µg/mL (≈ 0.457 µM) | 
2 | COc1cc(C[C@@H](O)[C@@H]2NC(=O)[C@@H]3C[C@@H](O)CN3C(=O)[C@H]([C@@H](C)O)NC(=O)[C@@H](NC[C@H]3CC[C@H](c4nnc(-c5ccc(N6CCC(OC)(C7CCCCC7)CC6)cc5)s4)CC3)C[C@@H](O)CNC(=O)[C@@H]3[C@@H](O)[C@@H](C)CN3C(=O)[C@H]([C@H](O)CCNC(CO)CO)NC2=O)ccc1O |  | 70% | 40% | 2 µg/mL (≈ 1.48 µM) | 4 µg/mL (≈ 2.96 µM) | 0.25 µg/mL (≈ 0.185 µM) | 0.25 µg/mL (≈ 0.185 µM) | Active
